# This is a sample that favours compounds with a hit; in the whole collection about 2.5% have one here.
# TRPC4 act = activators of mouse TRPC4 channel, primary screen, Fluo4 calcium, HEK293 TRPC4beta/mu-opioid cells; 310,000 tested, 0.49% active; Short transient receptor potential channel 4 (Mus musculus), Q9QUQ5; Fluo4 calcium fluorescence; hits give high values; AID 2237, 2010; B-score at 10 µM;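 active = B-score above 5 SD of library B-scores, and initial fluorescence ratio not above library mean plus 5 SD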;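 also: positive B-score marks a calcium rise read as TRPC4 activation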
#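 Material: HEK293 stable line with TRPC4beta plus mu-opioid receptor; technique: Fluo4 calcium-sensitive dye fluorescence, kinetic, 1 Hz baseline; timing: Fluo4 dye loading 45 min at room temperature, 110 s recording; controls: assay buffer as low control, maximal DAMGO as high control; read-out: integrated baseline-normalised fluorescence ratio, converted to per-well B score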
# Pemphigus Ab inh = inhibitors of pemphigus antibody binding to DSG3, primary screen, biochemical, bead-based, flow cytometry, scFv-GFP. 310,000 tested, 0.48% active. DSG3-coupled beads, scFv-anti-DSG3-GFP binding; hits give low values. AID 588358, 2011. binding (percent of control), % at 10 µM;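 active = binding more than 3 SD below its plate's average and above zero; inconclusive = below that plate limit but binding exactly zero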;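 also: hits lower antibody fragment binding to DSG3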
# TRPC4 potent = positive allosteric modulators of TRPC4, primary screen, cell-based, mouse TRPC4beta, HEK293 mu-opioid, Fluo-4 calcium; B-score at 10 µM; Short transient receptor potential channel 4 (Mus musculus), Q9QUQ5; DAMGO EC20, Fluo-4 Ca2+ flux; hits give high values; AID 2227, 2009; 310,000 tested, 0.42% active;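 active = B-score of calcium response area above 5 SD of library B-scores, with initial fluorescence ratio within 5 SD of library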;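 also: B-score of integrated fluorescence ratio over time as area under calcium response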
# TRPC4 inh = inhibitors of mouse TRPC4 channel, primary screen, Fluo4 calcium, HEK293 TRPC4beta/mu-opioid cells; B-score at 10 µM; DAMGO-evoked Fluo4 calcium flux; hits give low values; 300,000 tested, 0.39% active;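 active = B-score over 3 SD under the library average, no early fluorescence shift, positive overall ratio signal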
#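 Test system – stable TRPC4beta/mu-opioid receptor HEK293 cells · Probe or stimulus – DAMGO, a submaximal dose followed by a maximal one · Dosing – one concentration per compound · Signal – Fluo4 calcium fluorescence by kinetic imaging, 5 s 1 Hz baseline · Evaluation – per-well B score of integrated baseline-normalized Fluo4 ratio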
# TRPC6 inhibitor = mouse TRPC6 channel inhibitors, primary screen, cell-based, HEK293, membrane potential dye; Short transient receptor potential channel 6 (Mus musculus), Q61143; 310,000 tested, 1.1% active; B-score at 10 µM; ACh-evoked depolarization; hits give low values;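 active = B-score under library mean minus 3 SD, initial fluorescence not abnormally high, positive integrated signal ratio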;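 also: B-score derived from integrated fluorescence ratio over the kinetic read; more negative B-score means stronger inhibition of depolarization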
# Target sequence (Q61143 whole entry, looked up): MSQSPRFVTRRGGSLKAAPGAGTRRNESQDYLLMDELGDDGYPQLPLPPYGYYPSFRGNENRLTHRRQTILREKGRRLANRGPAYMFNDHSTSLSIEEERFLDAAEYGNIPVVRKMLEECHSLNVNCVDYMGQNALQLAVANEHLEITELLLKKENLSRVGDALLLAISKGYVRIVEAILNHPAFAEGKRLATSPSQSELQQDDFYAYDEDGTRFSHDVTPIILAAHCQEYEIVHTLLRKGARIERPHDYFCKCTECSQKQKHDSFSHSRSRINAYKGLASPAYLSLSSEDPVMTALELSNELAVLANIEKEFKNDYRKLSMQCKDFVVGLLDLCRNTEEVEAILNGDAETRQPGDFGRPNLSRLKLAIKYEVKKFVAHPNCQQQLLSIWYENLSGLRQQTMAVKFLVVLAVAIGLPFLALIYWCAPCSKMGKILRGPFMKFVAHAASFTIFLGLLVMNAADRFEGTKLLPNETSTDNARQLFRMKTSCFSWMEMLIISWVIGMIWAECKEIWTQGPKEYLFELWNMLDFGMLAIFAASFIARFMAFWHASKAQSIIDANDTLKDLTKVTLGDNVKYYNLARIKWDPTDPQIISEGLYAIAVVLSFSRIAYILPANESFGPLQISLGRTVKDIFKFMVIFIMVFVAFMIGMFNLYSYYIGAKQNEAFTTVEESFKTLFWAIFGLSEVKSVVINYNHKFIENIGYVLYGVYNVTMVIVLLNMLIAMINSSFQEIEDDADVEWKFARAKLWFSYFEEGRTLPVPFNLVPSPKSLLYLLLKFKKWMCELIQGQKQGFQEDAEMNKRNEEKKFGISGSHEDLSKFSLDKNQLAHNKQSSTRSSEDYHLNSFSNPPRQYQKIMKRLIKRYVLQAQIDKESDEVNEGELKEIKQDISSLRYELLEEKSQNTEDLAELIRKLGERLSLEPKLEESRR
# TRPC6 act = mouse TRPC6 channel activators, primary screen, cell-based, HEK293, membrane potential dye. Short transient receptor potential channel 6 (Mus musculus), Q61143. HEK293-TRPC6 membrane potential dye fluorescence; hits give high values. B-score at 10 µM. 310,000 tested, 0.13% active. AID 2550, 2010;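 active = B-score of the integrated fluorescence ratio above library mean plus 3 SD, and starting fluorescence ratio within library mean plus 5 SD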;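 also: higher score means more depolarization so channel activation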
# Active calls of the source: *; i = inactive; ? = inconclusive; nt = no result shown.
SMILES,TRPC4 act,Pemphigus Ab inh,TRPC4 potent,TRPC4 inh,TRPC6 inhibitor,TRPC6 act
CCOc1ccc(CCNC(=O)C2CCCN(c3nn4c(=O)cc(C)nc4s3)C2)cc1OCC (configuration not stated),i,98,i,i,i,i
O=C(CCN1C(=O)/C(=C/c2ccc(F)cc2)SC1=S)NNC(=O)c1cccnc1,i,88*,i,i,i,i
Cc1c(Cl)cccc1NC(=S)NCC(C)C,i,102,i,i,i,i
CC1(NC(=O)Nc2cc([N+](=O)[O-])ccc2O)CCS(=O)(=O)C1 (configuration not stated),nt,101,nt,nt,nt,nt
O=C(Nc1cnccc1C(F)(F)F)NC1CCCCC1,i,109,i,i,i,i
CCCCN1C(=O)C(=O)N(CC(=O)Nc2cc(OCC)c(N3CCOCC3)cc2OCC)C1=O,i,102,21*,i,i,i
COC(=O)CSc1nnc(CNS(=O)(=O)c2ccc(C)cc2)n1C,i,nt,i,i,i,i
C=C1CCN(C(C)C(=O)O)S(=O)(=O)c2ccccc21 (configuration not stated),i,101,i,i,i,i
CCOc1ccc(NC(=O)CSc2nnc(CNC(=O)c3cccs3)o2)cc1,i,103,i,i,i,i
CCCN(CC(=O)Nc1ccccc1OC)C(=O)c1ccc(=O)[nH]c1,i,120,i,i,i,i
CCOC(=O)c1ccc(NC(=S)N2CCSC2c2ccc(Cl)cc2)cc1 (configuration not stated),i,80,20*,i,i,i
CCOc1ccc(OCC(=O)Nc2cc(Cl)ccc2-n2cncn2)cc1,nt,100,nt,nt,nt,nt
CC(NCCC1(C(C)C)CCOC(C)(C)C1)c1cccs1 (configuration not stated),i,114,i,i,i,i
O=C(CC1C(=O)NCCN1Cc1ccc(-c2ccccc2)cc1)NCCc1ccccn1 (configuration not stated),130*,101,i,i,i,i
CCc1ccc(Nc2n[n+](-c3ccccc3)c(-c3ccc(N(CC)CC)cc3)s2)cc1,i,342,i,i,i,i
Cc1cc(=O)n(Nc2ccccc2)c(O)c1C#N,nt,64*,nt,nt,nt,nt
Cc1nc(-c2cccc(C(F)(F)F)c2)sc1C(=O)O,i,84,i,-6*,i,i
O=C(CN1CCN(c2ncc(C(F)(F)F)cc2Cl)CC1)N1CCN(c2ncc(C(F)(F)F)cc2Cl)CC1,93*,77,i,i,i,i
C/C(=C\C(=O)c1ccc(Cl)cc1)Nc1ccc(N2CCOCC2)cc1,i,101,i,i,i,i
C=CCNC(=S)N/N=C/c1ccc(C(C)(C)C)cc1,i,98,i,-6*,i,i
Cc1ccc(CNC(=O)Cc2noc3ccccc23)cc1,i,115,i,i,i,i
CCCCCCCCn1ccc(=N)cc1,i,108,i,i,i,i
Cc1ccc(S(=O)(=O)NCCC(=O)NCC(c2ccco2)N2CCCCC2)cc1C (configuration not stated),72*,98,i,-6*,i,i
O=C1COc2ccc(C(=O)COC(=O)CCSc3ccccc3)cc2N1,i,73*,i,i,i,i
CCn1c(CC(=O)Nc2ccc(F)cc2)nnc1SCC(=O)NC1=NCCS1,i,-62*,i,i,i,i
SMILES,TRPC4 act,Pemphigus Ab inh,TRPC4 potent,TRPC4 inh,TRPC6 inhibitor,TRPC6 act
CNC(=O)c1ccc(-c2ccc(OC)cc2)s1,i,100,i,i,i,i
CC(C)(C)c1ccc(OCCNCc2ccccc2)cc1,i,115,i,i,i,i
CC1CN(c2oc(-c3ccccc3Cl)nc2C#N)CC(C)O1 (configuration not stated),i,101,i,i,i,i
Cc1cccc(C)c1NC(=O)CNC(=O)CNC(=O)c1ccc2c(c1)OCO2,i,91,i,i,i,i
O=C(CCC(=O)c1ccc(Oc2ccccc2)cc1)Nc1cccc(Cl)c1,i,97,i,i,i,i
COc1ccc(C[C@H]2CN3C(=NC[C@H]3Cc3ccccc3)N2CCNC(=O)c2ccc(C)c(Br)c2)cc1,i,109,i,i,i,i
O=C(NNC(=O)c1sccc1-n1cccc1)Nc1ccc(F)cc1,i,94,i,i,i,i
CCOC(=O)C1(CCc2ccccc2)CCN(Cc2c(O)cccc2OC)CC1,79*,104,i,i,i,i
Cc1ccc(O)c(NC(=O)CSc2ccc(Cl)cc2)c1,i,3.0*,i,i,i,i
CCn1c(=O)c(=O)[nH]c2cc(C(=O)N3CCN(Cc4ccc5c(c4)OCO5)CC3)ccc21,i,102,i,i,i,i
CCOc1ccc(Br)cc1/C(C)=N\NC1=NCCN1,82*,101,i,i,i,i
Cc1nn(C(=O)CNS(=O)(=O)c2ccccc2)c(C)c1Sc1ccc(Cl)cc1,i,99,i,-7*,i,i
O=C(Nc1cc(SCCO)cc([N+](=O)[O-])c1)c1ccc(Br)o1,i,126,i,-5*,i,i
Cc1ccc(N(CC(=O)NC(C)(C)C)C(=O)CNC(=O)c2cccs2)c(C)c1,i,81*,i,i,i,i

# Screening data as filed in PubChem BioAssay.
